Test results published in ChEMBL document CHEMBL5058577, “EUbOPEN Chemogenomics Library 2 (Multiplex)” (2022).

Test system: Fibroblast
Assay: Multiplex assay against human fibroblast
Type: toxicity, cell-based
In short: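 Live cells were stained at seeding with Hoechst33342, BioTracker Green Microtubule Cytoskeleton Dye, MitoTracker Red and Annexin V Alexa Fluor 680. Following compound addition, they were imaged on a CQ1 microscope at 37°C and 5% CO2 and gated by CellPathfinder machine learning into Hoechst high-intensity objects or normal cells, with normal cells split into healthy, pyknosed or fragmented nuclei and pyknosed cells into mitotic or apoptotic. Tubulin, mitochondrial-mass and membrane-permeability phenotypes are per cents of healthy-nucleus cells.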

[1] = 12 h, 1 µM, compound concentration 1 uM, replicate 1
[2] = 12 h, 1 µM, compound concentration 1 uM, replicate 2
[3] = 12 h, 10 µM, compound concentration 10 uM, replicate 1
[4] = 12 h, 10 µM, compound concentration 10 uM, replicate 2
[5] = 24 h, 1 µM, compound concentration 1 uM, replicate 1
[6] = 24 h, 1 µM, compound concentration 1 uM, replicate 2
[7] = 24 h, 10 µM, compound concentration 10 uM, replicate 1
[8] = 24 h, 10 µM, compound concentration 10 uM, replicate 2
[9] = 48 h, 1 µM, compound concentration 1 uM, replicate 1
[10] = 48 h, 1 µM, compound concentration 1 uM, replicate 2
[11] = 48 h, 10 µM, compound concentration 10 uM, replicate 1
[12] = 48 h, 10 µM, compound concentration 10 uM, replicate 2

SMILES: Cc1nc2ccc(Oc3ccc(F)cc3)cc2c(=O)n1C[C@H]1CCCN(C(C)C)C1.Cl
- Population Apoptotic (%) [1]: 34%
- Population Fragmented Nuclei (%) [1]: 19%
- Population Healthy Nuclei (%) [1]: 67%
- Population Hoechst High Intensity Objects (%) [1]: 5%
- Population Membrane Permeable-Phenotype (%) [1]: 1%
- Population Mitochondria Different-Phenotype (%) [1]: 4%
- Population Mitotic Cells (%) [1]: 65%
- Population Normal (%) [1]: 94%
- Population Pyknosed Nuclei (%) [1]: 13%
- Population Tubulin-Different-Phenotype (%) [1]: 31%
- Total Cell Count [1]: 184
- Population Apoptotic (%) [2]: 44%
- Population Fragmented Nuclei (%) [2]: 24%
- Population Healthy Nuclei (%) [2]: 47%
- Population Hoechst High Intensity Objects (%) [2]: 9%
- Population Membrane Permeable-Phenotype (%) [2]: 21%
- Population Mitochondria Different-Phenotype (%) [2]: 8%
- Population Mitotic Cells (%) [2]: 55%
- Population Normal (%) [2]: 90%
- Population Pyknosed Nuclei (%) [2]: 29%
- Population Tubulin-Different-Phenotype (%) [2]: 70%
- Total Cell Count [2]: 111
- Population Apoptotic (%) [3]: 53%
- Population Fragmented Nuclei (%) [3]: 19%
- Population Healthy Nuclei (%) [3]: 61%
- Population Hoechst High Intensity Objects (%) [3]: 4%
- Population Membrane Permeable-Phenotype (%) [3]: 1%
- Population Mitochondria Different-Phenotype (%) [3]: 22%
- Population Mitotic Cells (%) [3]: 46%
- Population Normal (%) [3]: 95%
- Population Pyknosed Nuclei (%) [3]: 19%
- Population Tubulin-Different-Phenotype (%) [3]: 88%
- Total Cell Count [3]: 241
- Population Apoptotic (%) [4]: 61%
- Population Fragmented Nuclei (%) [4]: 36%
- Population Healthy Nuclei (%) [4]: 44%
- Population Hoechst High Intensity Objects (%) [4]: 3%
- Population Membrane Permeable-Phenotype (%) [4]: 5%
- Population Mitochondria Different-Phenotype (%) [4]: 25%
- Population Mitotic Cells (%) [4]: 38%
- Population Normal (%) [4]: 96%
- Population Tubulin-Different-Phenotype (%) [4]: 80%
- Total Cell Count [4]: 205
- Population Apoptotic (%) [5]: 66%
- Population Fragmented Nuclei (%) [5]: 17%
- Population Healthy Nuclei (%) [5]: 68%
- Population Hoechst High Intensity Objects (%) [5]: 3%
- Population Membrane Permeable-Phenotype (%) [5]: 1%
- Population Mitochondria Different-Phenotype (%) [5]: 6%
- Population Mitotic Cells (%) [5]: 33%
- Population Normal (%) [5]: 96%
- Population Pyknosed Nuclei (%) [5]: 13%
- Population Tubulin-Different-Phenotype (%) [5]: 30%
- Total Cell Count [5]: 186
- Population Apoptotic (%) [6]: 38%
- Population Fragmented Nuclei (%) [6]: 29%
- Population Healthy Nuclei (%) [6]: 50%
- Population Hoechst High Intensity Objects (%) [6]: 7%
- Population Membrane Permeable-Phenotype (%) [6]: 19%
- Population Mitochondria Different-Phenotype (%) [6]: 17%
- Population Mitotic Cells (%) [6]: 61%
- Population Normal (%) [6]: 92%
- Population Pyknosed Nuclei (%) [6]: 20%
- Population Tubulin-Different-Phenotype (%) [6]: 73%
- Total Cell Count [6]: 112
- Population Apoptotic (%) [7]: 67%
- Population Fragmented Nuclei (%) [7]: 27%
- Population Healthy Nuclei (%) [7]: 58%
- Population Hoechst High Intensity Objects (%) [7]: 3%
- Population Membrane Permeable-Phenotype (%) [7]: 0%
- Population Mitochondria Different-Phenotype (%) [7]: 27%
- Population Mitotic Cells (%) [7]: 32%
- Population Normal (%) [7]: 96%
- Population Pyknosed Nuclei (%) [7]: 13%
- Population Tubulin-Different-Phenotype (%) [7]: 84%
- Total Cell Count [7]: 290
- Population Apoptotic (%) [8]: 54%
- Population Fragmented Nuclei (%) [8]: 30%
- Population Healthy Nuclei (%) [8]: 52%
- Population Hoechst High Intensity Objects (%) [8]: 6%
- Population Membrane Permeable-Phenotype (%) [8]: 1%
- Population Mitochondria Different-Phenotype (%) [8]: 29%
- Population Mitotic Cells (%) [8]: 45%
- Population Normal (%) [8]: 93%
- Population Pyknosed Nuclei (%) [8]: 17%
- Population Tubulin-Different-Phenotype (%) [8]: 87%
- Total Cell Count [8]: 187
- Population Apoptotic (%) [9]: 66%
- Population Fragmented Nuclei (%) [9]: 25%
- Population Healthy Nuclei (%) [9]: 66%
- Population Hoechst High Intensity Objects (%) [9]: 3%
- Population Membrane Permeable-Phenotype (%) [9]: 0%
- Population Mitochondria Different-Phenotype (%) [9]: 2%
- Population Mitotic Cells (%) [9]: 33%
- Population Normal (%) [9]: 96%
- Population Pyknosed Nuclei (%) [9]: 8%
- Population Tubulin-Different-Phenotype (%) [9]: 33%
- Total Cell Count [9]: 184
- Population Apoptotic (%) [10]: 42%
- Population Fragmented Nuclei (%) [10]: 36%
- Population Healthy Nuclei (%) [10]: 44%
- Population Hoechst High Intensity Objects (%) [10]: 5%
- Population Membrane Permeable-Phenotype (%) [10]: 6%
- Population Mitochondria Different-Phenotype (%) [10]: 13%
- Population Mitotic Cells (%) [10]: 57%
- Population Normal (%) [10]: 94%
- Population Pyknosed Nuclei (%) [10]: 19%
- Population Tubulin-Different-Phenotype (%) [10]: 68%
- Total Cell Count [10]: 105
- Population Apoptotic (%) [11]: 66%
- Population Fragmented Nuclei (%) [11]: 23%
- Population Healthy Nuclei (%) [11]: 65%
- Population Hoechst High Intensity Objects (%) [11]: 9%
- Population Membrane Permeable-Phenotype (%) [11]: 0%
- Population Mitochondria Different-Phenotype (%) [11]: 20%
- Population Mitotic Cells (%) [11]: 33%
- Population Normal (%) [11]: 90%
- Population Pyknosed Nuclei (%) [11]: 10%
- Population Tubulin-Different-Phenotype (%) [11]: 85%
- Total Cell Count [11]: 290
- Population Apoptotic (%) [12]: 68%
- Population Fragmented Nuclei (%) [12]: 33%
- Population Healthy Nuclei (%) [12]: 53%
- Population Hoechst High Intensity Objects (%) [12]: 3%
- Population Membrane Permeable-Phenotype (%) [12]: 2%
- Population Mitochondria Different-Phenotype (%) [12]: 19%
- Population Mitotic Cells (%) [12]: 32%
- Population Normal (%) [12]: 96%
- Population Pyknosed Nuclei (%) [12]: 12%
- Total Cell Count [12]: 201
